This is a sample that favours compounds with a hit; in the whole collection about 5.8% have one here.
KDM4C inh – inhibitors of human demethylase GASC-1 KDM4C | Q9H3R0 | GST-KDM4C 2-372, H3K9me3 peptide, LANCE TR-FRET | inhibition, % at 12.5 µM | 96,000 compounds, 0.15% hits;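 active means mean replicate inhibition above about 25%, with at least 55% of replicates also reaching it, limit read from the data, passing the limit was not always enough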
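Material: GST-tagged GASC-1 (JMJD2C) catalytic fragment, aa 2-372 / Quantity: enzyme final amount 10 nM / Medium: HEPES buffer, pH 7.5, plus ascorbate / Doses: one test concentration per compound / Incubation: 30 min reaction, 60 min detection, RT / Measured by: LANCE TR-FRET / Read-out: inhibition from TR-FRET ratio decrease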
Pf Dd2 inh – inhibitors of Plasmodium falciparum Dd2 growth; P. falciparum Dd2 growth, SYBR Green, 72 h; stronger effect = lower value; AID 1159554; activity change, % at 10 µM; 94,000 compounds, 2.3% hits; in the data active means activity change below about -80%
Tcruzi prolif – T. cruzi proliferation inhibition. T. cruzi beta-gal in NIH3T3, GalScreen luminescence, 90 h. inhibition, % at 8.34 µM. 77,000 compounds, 5.9% hits. AID 624255;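 active means mean inhibition above about 93%, with at least 55% of replicates each passing it, limit read from the data, passing the limit was not always enough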
IDH1 mut inh – IDH1 R132H (human) inhibition; 70,000 compounds, 0.18% hits; O75874; IDH1 R132H reductase, diaphorase/resazurin fluorescence, 60 min; inhibition, % at 10 µM; in the data active means inhibition above about 34%;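 further: 0% = DMSO and 100% = no enzyme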
Target sequence (O75874 whole entry R132H): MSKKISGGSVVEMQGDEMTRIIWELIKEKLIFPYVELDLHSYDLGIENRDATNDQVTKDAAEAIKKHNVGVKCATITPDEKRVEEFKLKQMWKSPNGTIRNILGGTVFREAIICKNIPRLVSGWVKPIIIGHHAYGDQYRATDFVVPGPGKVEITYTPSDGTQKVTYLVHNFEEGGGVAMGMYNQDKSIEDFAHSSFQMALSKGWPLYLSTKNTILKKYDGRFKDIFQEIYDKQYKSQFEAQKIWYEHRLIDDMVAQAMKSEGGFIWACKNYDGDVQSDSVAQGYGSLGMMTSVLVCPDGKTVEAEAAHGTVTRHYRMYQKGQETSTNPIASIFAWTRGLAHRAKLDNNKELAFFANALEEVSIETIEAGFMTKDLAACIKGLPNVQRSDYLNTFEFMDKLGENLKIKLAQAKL
Starred values were filed as active, the others as inactive; / = not tested or not shown; ! = not active in a repeat.

SMILES	KDM4C inh	Pf Dd2 inh	Tcruzi prolif	IDH1 mut inh
CN1C(=O)c2cc(NC(=O)Cc3cccs3)ccc2OC[C@H]2O[C@@H](CC(=O)N[C@H]3CCN(Cc4ccccc4)C3)CC[C@@H]21	1.5	/	52.0	/
COc1ccc(S(=O)(=O)Nc2ccc3c(c2)C(=O)N([C@H](C)CO)C[C@H](C)[C@@H](CN(C)Cc2ccc(Cl)c(Cl)c2)OCCCC[C@@H](C)O3)cc1	-0.5	-90.5*	/	1.9
C[C@@H]1CCCCO[C@H](CN(C)S(=O)(=O)c2ccc(F)cc2)[C@H](C)CN([C@@H](C)CO)C(=O)c2cc(NC(=O)c3ccccc3)ccc2O1	-1.0	-54.1	/	/
C[C@@H]1CN([C@@H](C)CO)C(=O)c2cc(NC(=O)Cc3ccccc3)ccc2O[C@@H](C)CCCCO[C@H]1CN(C)Cc1ccccc1	0.5	-5.2	/	/
O=C(Nc1ccc(Cl)cc1)N1C[C@H]2[C@@H](c3ccccc31)[C@H](CO)N2CC1CCCC1	-1.3	-34.9	31.1	/
Fc1cccc(CN2[C@@H]3CNC[C@H]2C3c2ccc(-c3cccnc3)cc2)c1 (stereo partly specified)	-1.5	-10.5	/	/
CCCc1cn(CC[C@H]2CC[C@@H](NS(=O)(=O)c3ccc(-c4ccccc4)cc3)[C@@H](CO)O2)nn1	-1.0	-93.7*	45.5	0.0
CO[C@H]1CN(C)C(=O)c2ccc(NC(=O)CC(F)(F)F)cc2OC[C@@H](C)N(CC2CC2)C[C@H]1C	1.5	-85.7*	/	/
O=C(C[C@@H]1C=C[C@H](NC(=O)c2ccncc2)[C@@H](CO)O1)Nc1ccccc1	0.6	33.8	/	/
Cc1ccc(-c2ccc(C3[C@@H]4CN(Cc5cccnc5)C[C@H]3N4)cc2)cc1 (stereo partly specified)	1.5	-90.9*!	/	/
COc1ccc(S(=O)(=O)N(C)C[C@@H]2OCCCC[C@@H](C)Oc3ccc(NC(=O)CCC(F)(F)F)cc3C(=O)N([C@@H](C)CO)C[C@@H]2C)cc1	-0.9	-81.3*	45.9	/
COC(=O)[C@H]1[C@H](CO)[C@H]2Cn3c(ccc(-c4ccccc4)c3=O)[C@H]2N1C(=O)C1CC1	0.2	-5.3	78.9	/
C[C@@H]1CCCCO[C@@H](CN(C)Cc2ccc(Cl)c(Cl)c2)[C@H](C)CN([C@H](C)CO)C(=O)c2cc(NS(=O)(=O)c3ccc(F)cc3)ccc2O1	0.8	-83.6*	86.9	/
C[C@@H]1CN([C@H](C)CO)C(=O)c2cccc(NC(=O)CCCCCC(=O)Nc3ccccc3N)c2O[C@@H]1CN(C)C(=O)Nc1ccc2c(c1)OCO2	-1.0	-82.0*	/	/
C[C@H](CO)N1C[C@H](C)[C@@H](CN(C)Cc2ccc3c(c2)OCO3)Oc2ccc(NC(=O)Nc3ccc4c(c3)OCO4)cc2CC1=O	-4.1	-91.2*	78.8	0.0
COc1ccc(S(=O)(=O)N(C)C[C@@H]2Oc3cc(-c4cccc(F)c4)ccc3S(=O)(=O)N([C@H](C)CO)C[C@H]2C)cc1	1.2	-76.4	/	-0.1
CO[C@H]1CN(C)C(=O)c2ccc(NS(=O)(=O)c3cccc(F)c3)cc2OC[C@H](C)N(Cc2cc(F)ccc2F)C[C@H]1C	0.1	-26.5	/	0.2
C[C@@H]1CN([C@@H](C)CO)C(=O)c2cccc(NC(=O)CCCCCC(=O)Nc3ccccc3N)c2O[C@@H]1CN(C)C(=O)Nc1cccc2ccccc12	-0.5	-88.1*	/	/
C/C=C/c1ccc2c(c1)O[C@@H](CN(C)Cc1cncnc1)[C@H](C)CN([C@H](C)CO)S2(=O)=O	1.1	-12.3	/	-0.3
C[C@@H]1CN([C@@H](C)CO)C(=O)c2cccc(NC(=O)c3nc4ccccc4s3)c2O[C@H]1CN(C)C(=O)NC1CCCCC1	0.7	-88.7*	0.2	-1.8
COc1ccc(-c2ccc([C@@H]3[C@H](C#N)N(C(=O)C4CC4)[C@H]3CO)cc2)cc1	0.9	-11.9	57.6	/
C[C@H](CO)N1C[C@H](C)[C@@H](CN(C)C(=O)Nc2ccc3c(c2)OCO3)Oc2ccc(NC(=O)Nc3ccccc3)cc2CC1=O	1.0	-83.3*	-26.8	0.3
CCCNC(=O)N1[C@H](CO)[C@@H](c2ccccc2)[C@H]1CNC(=O)c1ccccc1	-6.4	11.9	47.9	/
C[C@H](CO)N1C[C@H](C)[C@@H](CN(C)Cc2ccc(-c3ccccc3)cc2)Oc2ccc(NC(=O)Nc3ccc4c(c3)OCO4)cc2CC1=O	0.2	-82.1*	56.2	0.3
C[C@@H]1CN([C@H](C)CO)C(=O)c2cc(C#Cc3ccccc3)cnc2O[C@@H]1CN(C)C(=O)c1ccccc1F	0.2	-59.0	-96.8	/
SMILES	KDM4C inh	Pf Dd2 inh	Tcruzi prolif	IDH1 mut inh
COc1ccc2c3c(n(C)c2c1)[C@@H](CO)NCC31CN(Cc2ccc(-c3ccccn3)cc2)C1	-0.8	-89.2*	/	/
C[C@@H]1CN([C@H](C)CO)C(=O)c2cccc(NC(=O)c3nc4ccccc4s3)c2O[C@H]1CN(C)C(=O)NC1CCCCC1	-0.4	-89.5*	-59.6	/
CN1C(=O)c2cc(NC(=O)Cc3cccs3)ccc2OC[C@@H]2O[C@H](CC(=O)N[C@H]3CCN(Cc4ccccc4)C3)CC[C@H]21	-0.4	/	-63.5	/
CCCN1[C@@H]2Cn3c(ccc(-c4cccnc4)c3=O)[C@H]1[C@@H](C(=O)NC1CCCC1)[C@@H]2CO	-1.0	-3.0	66.3	/
C[C@@H]1CCCCO[C@H](CN(C)S(=O)(=O)c2ccccc2)[C@H](C)CN([C@@H](C)CO)C(=O)c2cc(NC(=O)CCCN(C)C)ccc2O1	2.4	-6.9	-25.2	89.0*
C[C@@H]1CN([C@H](C)CO)C(=O)c2cccc(NC(=O)c3ccncc3)c2O[C@H]1CN(C)Cc1ccncc1	0.0	-34.8	79.6	1.5
Cc1ccc(S(=O)(=O)N(C)C[C@@H]2Oc3cc(C4=CCCC4)ccc3S(=O)(=O)N([C@H](C)CO)C[C@@H]2C)cc1	1.1	-70.6	/	-37.1
C[C@@H]1CN([C@@H](C)CO)C(=O)c2cc(C#CCN(C)C)cnc2O[C@H]1CN(C)C(=O)Cc1ccncc1	5.5	32.2	38.8	-1.8
C[C@@H]1CN([C@@H](C)CO)S(=O)(=O)c2ccc(C#CC3CC3)cc2O[C@@H]1CN(C)Cc1ccccc1	-1.8	-40.3	37.2	-1.0
CCCN(C)C[C@H]1Oc2cc(C#Cc3cccnc3)ccc2S(=O)(=O)N([C@H](C)CO)C[C@H]1C	-2.1	-88.9*	40.9	0.0
COc1ccccc1NC(=O)N(C)C[C@@H]1Oc2ncc(C#CC(C)C)cc2C(=O)N([C@@H](C)CO)C[C@H]1C	6.8	-82.3*	50.6	0.6

Screening results deposited in PubChem by Broad Institute.
